The text below walks through data of ChEMBL document CHEMBL1123984, “Stereochemical aspects of phenylethanolamine analogues as substrates of phenylethanolamine N-methyltransferase” (J Med Chem, 1988).

For data set [1], the target named is T1, Phenylethanolamine N-methyltransferase (Bos taurus, UniProt P10938).
T1 sequence (P10938 whole entry): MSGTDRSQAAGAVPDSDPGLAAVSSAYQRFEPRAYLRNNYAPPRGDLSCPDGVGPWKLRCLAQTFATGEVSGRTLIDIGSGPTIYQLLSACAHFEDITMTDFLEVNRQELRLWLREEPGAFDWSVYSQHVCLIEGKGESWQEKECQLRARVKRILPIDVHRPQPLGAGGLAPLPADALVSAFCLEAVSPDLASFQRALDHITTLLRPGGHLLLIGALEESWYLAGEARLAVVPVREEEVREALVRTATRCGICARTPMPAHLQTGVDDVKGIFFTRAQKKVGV
As to the kind of experiment: (§1) In vitro binding affinity of compound towards bovine adrenal phenylethanolamine N-methyl-transferase (PNMT). The procedure, abridged:
(§2)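 Bovine adrenal PNMT, purified through the isoelectric precipitation step, tested in a radiochemical methylation assay with isoamyl alcohol/toluene extraction. For substrates, Km came from at least five concentrations of the variable substrate. For inhibitors, Ki came from at least three inhibitor concentrations, with phenylethanolamine as the variable substrate.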

Data set [2] is described as follows: Ratio expressed as 100x Vmax/Km. It is filed as ADME. In short, it runs like this:
(§3)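 Substrate kinetics used bovine adrenal PNMT, purified through the isoelectric precipitation step, in a radiochemical methylation assay with isoamyl alcohol/toluene extraction. At least five concentrations of the variable substrate gave Km and Vmax. Vmax is in nmol product per mg protein per min, and the ratio is 100 × Vmax/Km.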

The nature of data set [3]: Vmax of compound was determined. The data set is classed as ADME. The procedure, abridged:
as §3

Substrate in data set [4]: N[C@H]1CCc2ccccc2[C@H]1O
Described as §1. In short, it runs like this:
as §2

Substrate in data set [5]: C[C@H](N)[C@H](O)c1ccccc1
The description is as §1. The procedure, abridged:
as §2

In general, Ki refers to the equilibrium dissociation constant of an inhibitor or competing ligand from its target. Lower therefore signals a stronger hold on the target. For `C[C@@H](N)[C@@H](O)c1ccccc1` [(1S,2R)-PHENYLPROPANOLAMINE], in data set [1], the Ki was determined as 2980 µM.
Still for that read-out and setting: the figure for `N[C@H]1CCc2ccccc2[C@@H]1O` is 4.6 µM.
In data set [1], `N[C@H]1CCc2ccccc2C1` registered an inhibition constant (Ki) of 4.1 µM.
What is called Vmax is the rate approached at saturating substrate. As for `N[C@H]1CCc2ccccc2[C@H]1O`, in data set [2], the Ratio is on record as 3.6. The maximum rate (Vmax) in data set [3] was 0.16 nM/mg/min.
For `NC[C@@H](O)c1ccccc1`, the Ratio in data set [2] stood at 0.96. The maximum rate (Vmax) in data set [3] worked out at 0.92 nM/mg/min.
Consider `N[C@@H]1CCc2ccccc2[C@@H]1O` (racemic), for which the Vmax in data set [3] was 0.15 nM/mg/min.
As to `C[C@H](N)[C@@H](O)c1ccccc1` [CATHINE], the inhibition constant Ki in data set [1] came to 3700 µM.
As for `N[C@@H]1CCc2ccccc2C1O` (single isomer, unassigned), in data set [2], the Ratio was found to be 0.062. The maximal velocity (Vmax) in data set [3] is 0.12 nM/mg/min.
Regarding `NC[C@H](O)c1ccccc1`, the Ratio in data set [2] amounted to 1.7. For the same molecule, in data set [3], the Vmax stood at 4.85 nM/mg/min.
In turn, `N[C@@H]1CCc2ccccc2[C@@H]1O` returned a Ki in data set [1] of 293 µM.
Still for that read-out and setting: with `C[C@@H](N)[C@H](O)c1ccccc1` the figure was 2440 µM.
With `N[C@@H]1CCc2ccccc2C1`, in data set [1], the affinity, expressed as Ki, was 10 µM.
`C[C@H](N)[C@H](O)c1ccccc1` [(1R,2S)-PHENYLPROPANOLAMINE]: the Ratio in data set [2] amounted to 0.017. In data set [3], the maximal velocity (Vmax) is 0.22 nM/mg/min.

B1: Phenylethanolamine N-methyltransferase (Bos taurus), P10938 (protein)
chain: T1 sequence (P10938 whole entry)
A word on the Km: it is the substrate concentration at which the rate is half of its maximum. Consider B1, for which the Michaelis constant (Km) in data set [4] came out at 4.5 µM; in data set [5], 1310 µM.
